Screens (PubChem BioAssay)
Shown are actives, neighbours in structure and some others; about 2.2% of the full set was active somewhere.
SMARCA2 activ – SMARCA2 function activation, primary screen. MG213 cells, MMTV-luciferase reporter, dexamethasone, overnight. activation, % at 9.1 µM. actives 1% (n = 370,000); in the data active = activation above about 7.8%;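 note: 0% = vehicle wells and 100% = reference activator wells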
NR2E3 ag-1 – activates human photoreceptor nuclear receptor NR2E3. Q9Y5X4. GST-NR2E3/biotin-RetCOR TR-FRET, 1536-well. inhibition of corepressor binding, % at 4.78 µM. actives 0.12% (n = 320,000). AID 2300;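 active = percent inhibition above the cutoff of mean plus 3 SD of all tested compounds, set per screening campaign, cut at about 20% in these data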;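 note: 0% = DMSO wells and 100% = biotin wells as full block of FRET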
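Test system – NR2E3–RetCOR corepressor complex · Quantity – NR2E3 fusion 1.35 nM · Buffer or medium – Tris pH 7.5 · Incubation – Compound–protein incubation for 5 h at 4 °C · Technique – TR-FRET, Eu(K)-anti-GST donor, streptavidin-D2 acceptor, ex 340, em 617/671 nm · Evaluation – percent inhibition of 671/617 nm emission ratio versus biotin and DMSO controls · Plate – 1536-well format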
NR2F2 inh – NR2F2 (human) inhibition, primary screen. HEK293T NGFI-A luciferase reporter, luminescence. actives 0.7% (n = 370,000). inhibition, % at 8.6 µM;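 active = inhibition above a per-plate cutoff, mean inhibition of test wells between control levels plus 3 SD, cut at about 38% in these data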;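 note: cells cotransfected with COUP-TFII expression vector driving the NGFI-A reporter; 0% = median of COUP-TF2 test wells and 100% = reporter-only cells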
GalR3 antagonist – human GalR3 antagonism. O60755. HEK293 GalR3-CNG cAMP membrane potential fluorescence; galR3 body fused to GalR1 C-terminus. inhibition, % at 3 µM. actives 0.44% (n = 360,000);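 active = inhibition above the screen-wide average plus 3 SD, cut at about 13% in these data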;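 note: forskolin and galanin both at EC90 stimulate the cells; cAMP rise reported by CNG channel membrane potential dye signal; 0% = forskolin plus galanin with DMSO and 100% = forskolin alone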
Target sequence (O60755 1-299 limits assumed): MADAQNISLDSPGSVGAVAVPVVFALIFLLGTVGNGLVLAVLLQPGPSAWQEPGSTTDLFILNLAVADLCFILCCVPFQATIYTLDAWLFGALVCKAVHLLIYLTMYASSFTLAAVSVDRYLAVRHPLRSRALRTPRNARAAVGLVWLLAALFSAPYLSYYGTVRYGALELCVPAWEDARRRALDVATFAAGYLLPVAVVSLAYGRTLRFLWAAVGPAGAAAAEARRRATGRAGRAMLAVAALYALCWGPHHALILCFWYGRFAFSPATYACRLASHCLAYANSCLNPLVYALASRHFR
NR2E3 ag-2 – agonists of human NR2E3 nuclear receptor; inhibition of corepressor binding, % at 3.98 µM; CHO-S Gal4-NCOR/VP16-NR2E3 two-hybrid, luciferase; actives 0.35% (n = 360,000); AID 602229; Q9Y5X4;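 active = inhibition above the mean of all tested compounds plus 3 SD, cut at about 70% in these data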;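 note: 0% = DMSO with NR2E3 transfected cells and 100% = cells lacking NR2E3 construct; higher means lower luciferase signal from less NR2E3 corepressor binding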
NR2E3 ag confirm – confirmation of human NR2E3 agonists | inhibition, % at 3.98 µM | CHO-S mammalian two-hybrid NR2E3-NCOR, luciferase luminescence | shares compounds with NR2E3 ag-2 | AID 624378 | actives 51% (n = 2,300);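 active = average inhibition above a cutoff equal to the mean inhibition of all tested compounds plus one SD, cut at about 70% in these data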;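 note: 0% = DMSO in NR2E3 cells and 100% = DMSO in cells lacking NR2E3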
GAL4-VP16 luc – counter-screen for NR2E3 agonists: GAL4-VP16 reporter inhibitors; shares compounds with NR2E3 ag-2; inhibition, % at 3.98 µM; CHO-S GAL4-VP16 luciferase reporter, luminescence; AID 624379; actives 29% (n = 2,300);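 active = mean inhibition above a cutoff equal to the average over all tested compounds plus one standard deviation, cut at about 70% in these data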;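 note: luciferase from a UAS reporter driven by GAL4-VP16 transactivation; 0% = DMSO with VP16-transfected cells and 100% = DMSO with cells lacking VP16; higher means less reporter light so more repression of VP16 activity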
* hit, by the source's call; . = no result shown.

SMILES | SMARCA2 activ | NR2E3 ag-1 | NR2F2 inh | GalR3 antagonist | NR2E3 ag-2 | NR2E3 ag confirm | GAL4-VP16 luc
COc1cccc2c3c(c(=O)[nH]c12)CCC(C)(C)O3 | -1.3 | 1.0 | -18.0 | -1.8 | -25.0 | . | .
O=c1cc(C(F)(F)F)[nH]c2ccc(C(F)(F)F)cc12 | -7.4 | -1.9 | 3.2 | -2.9 | 93.1* | 100.8* | 90.7*
Nc1ncnc2c1nc(N1CCCCC1)n2[C@@H]1O[C@H](CO)[C@@H](O)[C@H]1O | -0.9 | 5.3 | -18.8 | 1.0 | 3.2 | . | .
COc1ccccc1Cc1c(-c2cccc(Cl)c2)nc2ccc(Cl)cn12 | 3.1 | . | -26.7 | -4.2 | 5.4 | . | .
C#Cc1cccc(Nc2nc(NCc3ccccc3OC)nc3ccsc23)c1 | -8.9 | . | 37.0 | -7.1 | 68.3 | 91.8* | 75.0*
O=C(NCc1ccncc1)c1cccc(S(=O)(=O)N2CCc3ccccc32)c1 | -3.5 | 0.0 | 31.3 | -1.9 | 53.2 | 33.7 | 36.0
Cc1[nH]c2ccccc2c(=O)c1C(=O)/C=C/c1ccccc1 | -6.5 | -4.4 | 10.9 | -3.8 | 64.8 | 29.6 | 60.1
O=Cc1ccc(O)c2ncccc12 | . | . | . | . | 68.7 | -6.3 | -0.6
Cc1ccc2c(c1)C(CS(=O)(=O)NCc1ccccc1)NC2 (centres undefined) | -1.5 | . | -10.6 | . | . | . | .
c1ccc(-c2nnc(SCc3nc4ccccc4[nH]3)n2Cc2ccco2)cc1 | -1.1 | 2.4 | 16.9 | -4.7 | -0.4 | . | .
O=S1(=O)c2c(NCc3ccco3)cccc2Oc2ccccc2CN1Cc1cn(Cc2ccc(C(F)(F)F)cc2)nn1 | -4.5 | . | 3.3 | . | . | . | .
O=C1NC(=S)SC1=Cc1ccccc1Br | -5.0 | . | 15.8 | -6.0 | 73.6* | 95.2* | 72.3*
C=CCNC(=S)N/N=C(\C)c1ccccn1 | -12.7 | -0.8 | 11.1 | -3.2 | 84.3* | 5.8 | 12.0
CCCCCCCCCn1c2c(c(=N)c3c1CCC3)CCC2 | . | 0.7 | . | . | 101.3* | 98.8* | 91.7*
CC(=NNC(=S)N1CCCCC1)c1ccccn1 | -5.2 | . | -8.2 | 4.7 | 84.5* | 58.1 | 32.1
CCC(C)N(C(=O)CN1C(=O)C2CCCCN2C(=O)c2ccccc21)C(C)CC (centres undefined) | -5.4 | . | -3.3 | . | . | . | .
Cc1ccc(C(=O)NCC(=O)OCc2nc3sc(C)c(C)c3c(=O)[nH]2)cc1 | -5.7 | . | -1.8 | . | . | . | .
COC(=O)CC[C@H](/C=C/C(=O)OC(C)(C)C)Sc1ccc(C(C)(C)C)cc1 | 2.6 | . | -3.7 | . | . | . | .
CC1=C(O)c2ccccc2C(=O)C1=O | 0.3 | . | 9.7 | -6.4 | 53.0 | 84.9* | 48.9
O=C(NNC(=O)c1ccccc1F)c1cccc(S(=O)(=O)N2CCc3ccccc32)c1 | -4.8 | . | 24.7 | -5.9 | 81.5* | 84.6* | 72.0*
O=C(Nc1ccc(-n2ccc(C(F)(F)F)n2)cc1)Nc1cccc(Cl)c1 | -5.2 | -1.5 | -21.0 | -8.9 | 81.6* | 98.6* | 75.5*
c1ccc(CNc2nc(NCc3ccccc3)c3sccc3n2)cc1 | -5.6 | . | 4.1 | -9.5 | 62.5 | 73.7* | 60.7
COc1ccc(S(=O)(=O)Nc2ccc(Cc3ccncc3)cc2)cc1C | . | 1.5 | . | . | 61.2 | 47.0 | 49.5
CC(C)c1ccc(-c2csc(NC(=O)c3cccs3)c2C(=O)O)cc1 | -3.5 | -0.3 | 13.9 | -3.4 | 49.4 | 94.4* | 15.9
CN(C)/C=N/c1ncc(C(=O)c2ccc(-c3ccccc3)cc2)s1 | -2.7 | 3.9 | -11.7 | -4.4 | -50.3 | . | .
CCn1cc(Br)c(C(=O)Nc2ccc(F)cc2F)n1 | -0.2 | -0.2 | 1.2 | -5.4 | -50.3 | . | .
COc1ccc(N2CCN(CCCNC(=O)COc3ccc(F)cc3)CC2)cc1 | 2.5 | . | 12.8 | . | . | . | .
